Measured values as given in ChEMBL document CHEMBL1137516, “A novel class of potent NF-kappaB signaling inhibitors” (Bioorg Med Chem Lett, 2007).

How the values were obtained:
[1] = Inhibition of NF-kappaB in A549 cells after 5 hrs by reporter gene assay; assay type: cell-based; conditions: Homo sapiens, A549, 5 h
Summary of the method: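 A549 cells stably transfected with a pNF-κB-SEAP reporter were plated at 2 · 10^4/well and left to attach overnight. They were pre-incubated 5 h with compound at 100, 30, 10, 3, 1, 0.3, 0.1 and 0 µM, then stimulated with 10 ng/ml TNF-α for 22 h. Supernatant SEAP was read by chemiluminescence, viability by CellTiter-Blue, with four replicates per concentration.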

[2] = Inhibition of chymotrypsin like activity of human 20S proteasome
Summary of the method: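 20S proteasome (1.3 µg) was pre-incubated 10 min at room temperature in 25 mM HEPES pH 7.5, 0.5 mM EDTA, 0.033% SDS, then added to compound in DMSO and Suc-LLVY-AMC substrate (75 µM in the substrate solution). Fluorescence (ex 360/em 465 nm) was followed 20 min at 30 °C as RFU/min. Eight inhibitor concentrations were run in triplicate, and IC50 came from a four-parameter logistic fit.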

PBMC = assay: Antiproliferative activity against human PBMC; assay type: functional, cell-based
Summary of the method: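 Human peripheral blood mononuclear cells were stimulated with phytohemagglutinin, so the proliferation read-out reflects mainly T-cells.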

A549 = assay: Inhibition of NF-kappaB in A549 cells at 20 uM after 5 hrs by reporter gene assay; assay type: cell-based; conditions: Homo sapiens

Row | SMILES | EC50 [1] [nM] | other results
1 | Cc1cc2nnc(C(=O)N3CCC(c4nc(C(=O)N5CCN(c6cccc(C(F)(F)F)c6)CC5)cs4)CC3)c(C)n2n1 | > 20000 | 
2 | COc1nc(OC)nc(N2CCC(c3nc(C(=O)Nc4nc5cc(C(=O)c6ccccc6)ccc5[nH]4)cs3)CC2)n1 | 800 | 
3 | O=C(c1ccsc1)c1ccc2[nH]c(NC(=O)c3csc(C4CCN(c5ncnc6ccsc56)CC4)n3)nc2c1 | 500 | 
4 | N#Cc1ccc(CN2CCC(c3nc(C(=O)N4CCN(c5cccc(C(F)(F)F)c5)CC4)cs3)CC2)cc1 | 8500 | 
5 | COc1cc(N2CCC(c3nc(C(=O)N4CCN(c5cccc(C(F)(F)F)c5)CC4)cs3)CC2)nc(OC)n1 | 5000 | 
6 | O=C(c1csc(C2CCN(S(=O)(=O)c3cccs3)CC2)n1)N1CCN(c2cccc(C(F)(F)F)c2)CC1 | 20000 | 
7 | COc1cccc(NC(=O)N2CCC(c3nc(C(=O)N4CCN(c5cccc(C(F)(F)F)c5)CC4)cs3)CC2)c1 | 7200 | 
8 | O=C(c1ccccc1)c1ccc2[nH]c(NC(=O)c3csc(C4CCN(C(=O)c5ccccc5OC(F)(F)F)CC4)n3)nc2c1 | 800 | 
9 | Cc1cc2nnc(C(=O)N3CCC(c4nc(C(=O)NC5CCN(Cc6ccccc6)C5)cs4)CC3)c(C)n2n1 (stereo not given) |  | inhibition (A549): 30%; IC50 (PBMC): 37 µM; IC50 [2]: 580 nM
10 | O=C(c1csc(C2CCN(S(=O)(=O)c3ccc(F)cc3Cl)CC2)n1)N1CCN(c2cccc(C(F)(F)F)c2)CC1 | 20000 | 
11 | O=C(c1ccccc1)c1ccc2[nH]c(NC(=O)c3csc(C4CCN(c5cc(C(F)(F)F)ncn5)CC4)n3)nc2c1 | 500 | 
12 | COc1nc(OC)nc(N2CCC(c3nc(C(=O)N4CCN(c5cccc(C(F)(F)F)c5)CC4)cs3)CC2)n1 | 4700 | IC50 (PBMC): 15 µM
13 | O=C(Nc1cccc(F)c1)N1CCC(c2nc(C(=O)N3CCN(c4cccc(C(F)(F)F)c4)CC3)cs2)CC1 | 3400 | 
14 | Cc1cc2nnc(C(=O)N3CCC(c4nc(C(=O)Nc5nc6cc(C(=O)c7ccccc7)ccc6[nH]5)cs4)CC3)c(C)n2n1 | 900 | 
15 | Cc1cc2nc(NC(=O)c3csc(C4CCN(C(=O)c5ccccc5OC(F)(F)F)CC4)n3)[nH]c2cc1C | 3000 | 
16 | O=C(c1csc(C2CCN(c3ccc(C(F)(F)F)cc3)CC2)n1)N1CCN(c2cccc(C(F)(F)F)c2)CC1 | 20000 | IC50 [2]: 480 nM
17 | COc1nc(OC)nc(N2CCC(c3nc(C(=O)Nc4nc5cc(C(=O)c6ccsc6)ccc5[nH]4)cs3)CC2)n1 | 400 | 
18 | COC(=O)c1nc2nccc(N3CCC(c4nc(C(=O)Nc5nc6cc(C(=O)c7ccccc7)ccc6[nH]5)cs4)CC3)n2n1 | 500 | IC50 (PBMC): 2.5 µM

Continued by falling EC50 [1], values first:

Row | EC50 [1] [nM] | SMILES | other results
19 | 300 | COc1cc(N2CCC(c3nc(C(=O)Nc4nc5cc(C(=O)c6ccccc6)ccc5[nH]4)cs3)CC2)nc(OC)n1 | IC50 [2]: > 3000 nM
20 | 300 | N#Cc1ccc(CN2CCC(c3nc(C(=O)Nc4nc5cc(C(=O)c6ccccc6)ccc5[nH]4)cs3)CC2)cc1 | 
21 | 300 | COc1cc2ncnc(N3CCC(c4nc(C(=O)Nc5nc6cc(C(=O)c7ccccc7)ccc6[nH]5)cs4)CC3)c2cc1OC | 
22 | 300 | O=C(c1ccccc1)c1ccc2[nH]c(NC(=O)c3csc(C4CCN(c5ncnc6nc[nH]c56)CC4)n3)nc2c1 | 
23 | 300 | O=C(c1ccccc1)c1ccc2[nH]c(NC(=O)c3csc(C4CCN(c5ccncc5[N+](=O)[O-])CC4)n3)nc2c1 | 
24 | 300 | Cc1cc2nc(NC(=O)c3csc(C4CCN(c5ncnc6ccsc56)CC4)n3)[nH]c2cc1C | 
25 | 200 | O=C(c1ccccc1)c1ccc2[nH]c(NC(=O)c3csc(C4CCN(c5ncnc6ccsc56)CC4)n3)nc2c1 | IC50 (PBMC): 2.2 µM
26 | 100 | Cc1cc2nccc(N3CCC(c4nc(C(=O)Nc5nc6cc(C(=O)c7ccccc7)ccc6[nH]5)cs4)CC3)n2n1 | 
27 | 100 | O=C(c1ccccc1)c1ccc2[nH]c(NC(=O)c3csc(C4CCN(c5ccnc6ncnn56)CC4)n3)nc2c1 | IC50 (PBMC): 3.6 µM
